Activity calls are given as the source filed them. The rule behind the calls is not given here.
How the values were obtained:
HCT-116 [1] = assay: Induction of cell cycle arrest in human HCT116 cells assessed as accumulation at G2/M phase at 5 uM after 12 hrs by propidium iodide staining-based flow cytometry (reference value: 10%); assay type: functional
NCI-H460 [2] = assay: Antiproliferative activity against human NCI-H460 cells assessed as reduction in cell viability after 24 hrs by MTT assay; assay type: functional, cell-based; conditions: NCI-H460, 24 h
In short: (§1)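 3000 cells/well incubated in triplicate with serial concentrations of compound for 24, 48 or 72 h at 37 °C. MTT (5.0 mg/mL solution) added 3 h before the end. Formazan dissolved in DMSO, absorbance read at 570 and 630 nm. Viability normalised to vehicle control. IC50 from non-linear regression (variable slope), mean ± SD of triplicates.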

HCT-116 [3] = assay: Induction of apoptosis in human HCT116 cells assessed as live cells at 10 uM after 24 hrs by 7-ADD and caspase 3/7 activity-based flow cytometry (reference value: 92.60%); assay type: functional
HCT-116 [4] = assay: Induction of cell cycle arrest in human HCT116 cells assessed as accumulation at S phase at 5 uM after 24 hrs by propidium iodide staining-based flow cytometry (reference value: 48%); assay type: functional
HCT-116 [5] = assay: Effect on cell cycle in human HCT116 cells assessed as inhibition of cyclin B1 expression at 1 to 10 uM after 24 hrs by Western blot method; assay type: functional, cell-based
In short: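 CRC cells treated at indicated doses for 24 h. Whole-cell lysates made in RIPA buffer with protease and phosphatase inhibitors and cleared at 15,000 rpm for 10 min. Resolved on 4-12% gels, transferred to PVDF, probed for cell-cycle proteins, detected by ECL. Membranes stripped for sequential probing.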

NCI-H460 [6] = assay: Antiproliferative activity against human NCI-H460 cells assessed as reduction in cell viability after 48 hrs by MTT assay; assay type: functional, cell-based; conditions: NCI-H460, 48 h; in short: as §1
RKO = assay: Antiproliferative activity against human RKO cells assessed as reduction in cell viability after 24 hrs by MTT assay; assay type: functional, cell-based; in short: as §1
[7] = Antiproliferative activity against human SKOV3 cells assessed as reduction in cell viability after 24 hrs by MTT assay; assay type: functional, cell-based; conditions: SK-OV-3, 24 h; in short: as §1

CC(=O)Oc1ccccc1C(=O)NCC[Se]C#N
Activity (HCT-116 [1]): 24%
IC50 (NCI-H460 [2]): > 50 µM
Activity (HCT-116 [3]): 13.25%
Activity (HCT-116 [4]): 13%
inhibition (HCT-116 [5]): Active
IC50 (NCI-H460 [6]): 2.4 µM
IC50 (RKO): 13.3 µM
IC50 [7]: > 50 µM
